This is an account of results in PMC8414988 (Pediatric blood & cancer, 2021).

The assay concerns progressive or refractory brain tumors. Briefly: Tumor response assessment. The format is in vivo, human. Put shortly:
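Oral once-daily dosing, 21 of 28 days, for up to 26 courses. Response by bi-dimensional MR measurement. CR: all enhancing tumor gone. PR: ≥50% reduction. Both held ≥8 weeks on stable or decreasing corticosteroids. PD: >25% increase from smallest measurement, new lesion, or neurologic worsening. Patients receiving ≥1 dose evaluable.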

With `CC(=O)c1c(C)c2cnc(Nc3ccc(N4CCNCC4)cn3)nc2n(C2CCCC2)c1=O` [palbociclib], the objective response entry (Stratum I and II) was “No patients on either stratum had an objective response”. In addition, the time on treatment was 4 courses (Stratum II, 3 subjects (2 at 50 mg/m^2 and 1 at 75 mg/m^2)); 6 courses (one patient with GBM, 75 mg/m^2); 18 courses (one patient with anaplastic ependymoma, Stratum I, 75 mg/m^2).
